Test results published in ChEMBL document CHEMBL3228039, “Synthesis and evaluation of the antiovulatory activity of a variety of melatonin analogues” (J Med Chem, 1979).
The source made the active and inactive calls. The calls are words filed in the database; no cut-off is given here.

Legend:
Rattus norvegicus [1] = assay: Antiovulatory activity in Sprague-Dawley rat assessed as blockage of luteinizing hormone surge by measuring reduction in ovulation at 4 mg/kg, po by microscopic analysis; assay type: functional, organism-based; set-up: dose 4 mg/kg
Procedure, shortened: (§1)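 Female rats (270-300 g) with at least two consecutive 4-day estrus cycles, tracked by daily vaginal smears, were used on the day of proestrus. A single dose was given at 1200 h, either iv in 50% Me2SO or orally in PEG 400. Controls received vehicle only. Rats were killed on the day of estrus, and oviducts were examined microscopically for ova. Absence of ova was scored as ovulation blocked.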

Rattus norvegicus [2] = assay: Antiovulatory activity in Sprague-Dawley rat assessed as blockage of luteinizing hormone surge by measuring reduction in ovulation at 8 mg/kg, po by microscopic analysis; assay type: functional, organism-based; set-up: dose 8 mg/kg; procedure, shortened: as §1
Rattus norvegicus [3] = assay: Antiovulatory activity in Sprague-Dawley rat assessed as blockage of luteinizing hormone surge by measuring reduction in ovulation at 8 mg/kg, iv by microscopic analysis; assay type: functional, organism-based; set-up: dose 8 mg/kg; procedure, shortened: as §1
[4] = Half life in rat plasma after 30 mins; assay type: ADME, cell-free
[5] = Half life in rat plasma after 2 hrs; assay type: ADME, cell-free
[6] = Half life in serum (unknown origin) after first 2 hrs post iv dose; assay type: ADME, organism-based
Rattus norvegicus [7] = assay: Antiovulatory activity in Sprague-Dawley rat assessed as blockage of luteinizing hormone surge by measuring reduction in ovulation at 4 mg/kg, iv by microscopic analysis; assay type: functional, organism-based; set-up: dose 4 mg/kg; procedure, shortened: as §1
Rattus norvegicus [8] = assay: Antiovulatory activity in Sprague-Dawley rat assessed as blockage of luteinizing hormone surge by measuring reduction in ovulation at 5 mg/kg, po by microscopic analysis; assay type: functional, organism-based; set-up: dose 5 mg/kg; procedure, shortened: as §1
Xenopus laevis = organism: Xenopus laevis; assay: Melatonin-like activity in tadpole by blanching test; assay type: functional, organism-based

For `CCC(=O)NCCc1c[nH]c2cc(Cl)c(OC)cc12`, which Activity (Rattus norvegicus [1]) is on record?
Its Activity is “inactive”.

With `CCOc1ccc2[nH]cc(CCNC(C)=O)c2c1` as the compound, how does the Activity (Rattus norvegicus [2]) read?
Its Activity is “Active”.

Which Activity (Rattus norvegicus [2]) does the source give for `COc1ccc2[nH]cc(CCNC(C)=O)c2c1Cl` here?
Its Activity is “Active”.

With `CC(=O)NCCc1c[nH]c2ccc(OC(C)=O)cc12` as the compound, how does the Activity (Rattus norvegicus [2]) read?
Its Activity is “Active”.

What about the Activity (Rattus norvegicus [3]) of the same compound?
The Activity was “Active”.

With `CC(=O)NCCc1c[nH]c2ccc(O)cc12` as the compound, how does the Activity (Rattus norvegicus [2]) read?
Its Activity is “Active”.

And the Activity (Rattus norvegicus [3])?
Its Activity is “Active”.

Which half-life [4] does the source give for `COc1ccc2[nH]cc(CCNC(C)=O)c2c1` [MELATONIN] here?
The half-life was 15 min.

And the half-life [5]?
Its half-life is 12 min.

What about the half-life [6] of the same compound?
Its half-life is over 12 min.

Which Activity (Rattus norvegicus [7]) does the source give for `COc1cc2c(CCNC(C)=O)c[nH]c2cc1Cl` here?
Its Activity is “inactive”.

What about the Activity (Rattus norvegicus [8]) of the same compound?
The Activity was “inactive”.

What about the Activity (Xenopus laevis) of the same compound?
Its Activity is “Active”.

And the half-life [6]?
The half-life was 27 min.

For `COc1cc2c(CCNC(C)=O)c[nH]c2cc1C`, which Activity (Rattus norvegicus [2]) is on record?
The Activity was “Active”.

With `COc1cc2c(CCNC(=O)C34CC5CC(CC(C5)C3)C4)c[nH]c2cc1Cl` as the compound, how does the Activity (Rattus norvegicus [2]) read?
Its Activity is “Active”.

Which Activity (Rattus norvegicus [2]) does the source give for `COc1ccc2c(c1)c(CCNC(C)=O)cn2C` here?
Its Activity is “Active”.

With `CC(=O)NCCc1c[nH]c2ccc(OC3CCCC3)cc12` as the compound, how does the Activity (Rattus norvegicus [2]) read?
Its Activity is “Active”.
